# Test results: ChEMBL document CHEMBL1139385, “Structural analysis of ARC-type inhibitor (ARC-1034) binding to protein kinase A catalytic subunit and rational design of bisubstrate analogue inhibitors of basophilic protein kinases” (J Med Chem, 2009)
# Where a SMILES comes first, the peptide text is derived from it. [ ]: non-standard residue; d: D form. The star is where a group is joined. Adenosine(5'-uronoyl) = Nc1ncnc2c1ncn2[C@@H]1O[C@H](C(=O)*)[C@@H](O)[C@H]1O; Ahx = NCCCCCC(=O)O
# What was measured:
# [1] = target: T1, cAMP-dependent protein kinase catalytic subunit alpha (Homo sapiens, UniProt P17612); test: Inhibition of PKA catalytic subunit alpha using 100 uM ATP and 30 uM TAMRA-kemptide substrate by fluorometric TLC assay
# [2] = target: T1, cAMP-dependent protein kinase catalytic subunit alpha; test: Binding affinity to PKA catalytic subunit alpha by fluorescence polarization assay
# [3] = target: 5'-AMP-activated protein kinase catalytic subunit alpha-1 (Homo sapiens) (UniProt Q13131); test: Inhibition of AMPKalpha1 at 100 nM relative to control
# Method in brief: (§1)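 Activity is expressed as percent inhibition versus control incubations lacking inhibitor. Values are means of duplicate determinations.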
# [4] = target: 5'-AMP-activated protein kinase subunit beta-1 (Homo sapiens) (UniProt Q9Y478); test: Inhibition of AMPKbeta1 at 100 nM relative to control; method in brief: as §1
# [5] = target: 5'-AMP-activated protein kinase subunit gamma-1 (Homo sapiens) (UniProt P54619); test: Inhibition of AMPKgamma1 at 100 nM relative to control; method in brief: as §1
# [6] = target: Aurora kinase A (Homo sapiens) (UniProt O14965); test: Inhibition of Aurora A at 100 nM relative to control; method in brief: as §1
# [7] = target: Calcium/calmodulin-dependent protein kinase type 1D (Homo sapiens) (UniProt Q8IU85); test: Inhibition of CaMK1delta at 100 nM relative to control; method in brief: as §1
# [8] = target: Calcium/calmodulin-dependent protein kinase type II subunit alpha (Homo sapiens) (UniProt Q9UQM7); test: Inhibition of CaMK2alpha at 100 nM relative to control; method in brief: as §1
# [9] = target: Calcium/calmodulin-dependent protein kinase type II subunit beta (Homo sapiens) (UniProt Q13554); test: Inhibition of CaMK2beta at 100 nM relative to control; method in brief: as §1
# [10] = target: CDK2/Cyclin A1 (Homo sapiens) (UniProt P24941+P78396); test: Inhibition of Cdk2/cyclin A at 100 nM relative to control; assay type: protein-complex assay; method in brief: as §1
# [11] = target: Serine/threonine-protein kinase Chk1 (Homo sapiens) (UniProt O14757); test: Inhibition of CHK1 at 100 nM relative to control; method in brief: as §1
# [12] = target: Serine/threonine-protein kinase Chk2 (Homo sapiens) (UniProt O96017); test: Inhibition of CHK2 at 100 nM relative to control; method in brief: as §1
# [13] = target: Death-associated protein kinase 3 (Homo sapiens) (UniProt O43293); test: Inhibition of DAPK3 at 100 nM relative to control; method in brief: as §1
# [14] = target: Glycogen synthase kinase-3 alpha (Homo sapiens) (UniProt P49840); test: Inhibition of GSK3alpha at 100 nM relative to control; method in brief: as §1
# [15] = target: Glycogen synthase kinase-3 beta (Homo sapiens) (UniProt P49841); test: Inhibition of GSK3-beta at 100 nM relative to control; method in brief: as §1
# [16] = target: Ribosomal protein S6 kinase alpha-5 (Homo sapiens) (UniProt O75582); test: Inhibition of MSK1 at 100 nM relative to control; method in brief: as §1
# [17] = target: Ribosomal protein S6 kinase alpha-4 (Homo sapiens) (UniProt O75676); test: Inhibition of MSK2 at 100 nM relative to control; method in brief: as §1
# [18] = target: Serine/threonine-protein kinase PAK 3 (Homo sapiens) (UniProt O75914); test: Inhibition of PAK3 at 100 nM relative to control; method in brief: as §1
# [19] = target: Serine/threonine-protein kinase PAK 4 (Homo sapiens) (UniProt O96013); test: Inhibition of PAK4 at 100 nM relative to control; method in brief: as §1
# [20] = target: RAC-alpha serine/threonine-protein kinase (Homo sapiens) (UniProt P31749); test: Inhibition of AKT1 at 100 nM relative to control; method in brief: as §1
# [21] = target: RAC-beta serine/threonine-protein kinase (Homo sapiens) (UniProt P31751); test: Inhibition of AKT2 at 100 nM relative to control; method in brief: as §1
# [22] = target: Protein kinase C beta type (Homo sapiens) (UniProt P05771); test: Inhibition of PKCbeta1 at 100 nM relative to control; method in brief: as §1
# [23] = target: Protein kinase C beta type (Homo sapiens) (UniProt P05771); test: Inhibition of PKCbeta2 at 100 nM relative to control; method in brief: as §1
# [24] = target: Protein kinase C delta type (Homo sapiens) (UniProt Q05655); test: Inhibition of PKCdelta at 100 nM relative to control; method in brief: as §1
# [25] = target: Protein kinase C epsilon type (Homo sapiens) (UniProt Q02156); test: Inhibition of PKCepsilon at 100 nM relative to control; method in brief: as §1
# [26] = target: Protein kinase C gamma type (Homo sapiens) (UniProt P05129); test: Inhibition of PKCgamma at 100 nM relative to control; method in brief: as §1
# [27] = target: Protein kinase C eta type (Homo sapiens) (UniProt P24723); test: Inhibition of PKCeta at 100 nM relative to control; method in brief: as §1
# [28] = target: Protein kinase C iota type (Homo sapiens) (UniProt P41743); test: Inhibition of PKCiota at 100 nM relative to control; method in brief: as §1
# [29] = target: Serine/threonine-protein kinase D1 (Homo sapiens) (UniProt Q15139); test: Inhibition of PKCmu at 100 nM relative to control; method in brief: as §1
# [30] = target: Protein kinase C theta type (Homo sapiens) (UniProt Q04759); test: Inhibition of PKCtheta at 100 nM relative to control; method in brief: as §1
# [31] = target: Protein kinase C zeta type (Homo sapiens) (UniProt Q05513); test: Inhibition of PKCzeta at 100 nM relative to control; method in brief: as §1
# [32] = target: Serine/threonine-protein kinase D3 (Homo sapiens) (UniProt O94806); test: Inhibition of PKD3 at 100 nM relative to control; method in brief: as §1
# [33] = target: cGMP-dependent protein kinase 1 (Homo sapiens) (UniProt Q13976); test: Inhibition of PKG1 at 100 nM relative to control; method in brief: as §1
# [34] = target: cGMP-dependent protein kinase 2 (Homo sapiens) (UniProt Q13237); test: Inhibition of PKG2 at 100 nM relative to control; method in brief: as §1
# [35] = target: Rho-associated protein kinase 1 (Homo sapiens) (UniProt Q13464); test: Inhibition of ROCK1 at 100 nM relative to control; method in brief: as §1
# [36] = target: Ribosomal protein S6 kinase alpha-2 (Homo sapiens) (UniProt Q15349); test: Inhibition of RSK3 at 100 nM relative to control; method in brief: as §1
# [37] = target: Serine/threonine-protein kinase Sgk1 (Homo sapiens) (UniProt O00141); test: Inhibition of SGK1 at 100 nM relative to control; method in brief: as §1
# [38] = target: Serine/threonine-protein kinase Sgk2 (Homo sapiens) (UniProt Q9HBY8); test: Inhibition of SGK2 at 100 nM relative to control; method in brief: as §1
# [39] = target: Proto-oncogene tyrosine-protein kinase Src (Homo sapiens) (UniProt P12931); test: Inhibition of SRC at 100 nM relative to control; method in brief: as §1
# [40] = target: Rho-associated protein kinase 2 (Homo sapiens) (UniProt O75116); conditions: 100 nM
# [41] = target: Ribosomal protein S6 kinase alpha-3 (Homo sapiens) (UniProt P51812); conditions: 100 nM
# [42] = target: Rho-associated protein kinase 2 (Bos taurus) (UniProt Q28021); test: Binding affinity to ROCK2 by fluorescence polarization assay
# Chain of Protein kinase C beta type (Homo sapiens) (P05771 2-671 limits assumed): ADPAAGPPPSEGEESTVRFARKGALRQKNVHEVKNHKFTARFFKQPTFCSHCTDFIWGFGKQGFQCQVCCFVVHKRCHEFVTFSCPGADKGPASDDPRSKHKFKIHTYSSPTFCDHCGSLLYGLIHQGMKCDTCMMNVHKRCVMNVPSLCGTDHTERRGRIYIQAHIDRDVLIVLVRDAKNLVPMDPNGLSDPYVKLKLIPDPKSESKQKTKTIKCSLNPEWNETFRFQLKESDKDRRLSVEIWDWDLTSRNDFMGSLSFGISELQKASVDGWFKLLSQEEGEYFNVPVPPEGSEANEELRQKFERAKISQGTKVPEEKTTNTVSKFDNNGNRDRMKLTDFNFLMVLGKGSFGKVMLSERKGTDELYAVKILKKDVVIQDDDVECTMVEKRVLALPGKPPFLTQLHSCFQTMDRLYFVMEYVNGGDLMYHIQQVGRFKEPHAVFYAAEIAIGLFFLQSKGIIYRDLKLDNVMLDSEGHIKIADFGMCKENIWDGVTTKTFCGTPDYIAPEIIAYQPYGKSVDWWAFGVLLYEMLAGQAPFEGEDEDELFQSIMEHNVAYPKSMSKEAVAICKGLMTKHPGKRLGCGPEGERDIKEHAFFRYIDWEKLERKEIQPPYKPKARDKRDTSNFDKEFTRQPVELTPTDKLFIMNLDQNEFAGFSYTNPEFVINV
# Chain of Protein kinase C epsilon type (Homo sapiens) (Q02156 whole entry): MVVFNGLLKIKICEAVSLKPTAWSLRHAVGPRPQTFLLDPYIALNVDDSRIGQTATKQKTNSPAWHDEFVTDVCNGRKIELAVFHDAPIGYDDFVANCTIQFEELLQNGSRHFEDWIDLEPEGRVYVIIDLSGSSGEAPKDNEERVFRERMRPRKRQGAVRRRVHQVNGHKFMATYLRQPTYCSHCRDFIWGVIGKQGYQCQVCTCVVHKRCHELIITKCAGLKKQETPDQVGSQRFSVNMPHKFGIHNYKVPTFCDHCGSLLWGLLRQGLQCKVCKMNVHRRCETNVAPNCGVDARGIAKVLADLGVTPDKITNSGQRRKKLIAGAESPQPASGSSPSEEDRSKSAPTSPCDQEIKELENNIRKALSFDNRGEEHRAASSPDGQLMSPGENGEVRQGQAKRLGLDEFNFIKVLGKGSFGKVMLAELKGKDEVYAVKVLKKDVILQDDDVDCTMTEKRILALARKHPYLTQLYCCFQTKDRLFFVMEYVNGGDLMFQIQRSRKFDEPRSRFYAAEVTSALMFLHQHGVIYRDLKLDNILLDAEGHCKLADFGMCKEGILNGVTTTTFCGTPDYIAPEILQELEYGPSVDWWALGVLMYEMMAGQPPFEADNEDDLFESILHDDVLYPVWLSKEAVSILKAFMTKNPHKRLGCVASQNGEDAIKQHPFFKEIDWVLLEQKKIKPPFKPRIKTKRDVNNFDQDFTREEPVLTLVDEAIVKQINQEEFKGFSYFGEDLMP
# Chain of cGMP-dependent protein kinase 2 (Homo sapiens) (Q13237 whole entry): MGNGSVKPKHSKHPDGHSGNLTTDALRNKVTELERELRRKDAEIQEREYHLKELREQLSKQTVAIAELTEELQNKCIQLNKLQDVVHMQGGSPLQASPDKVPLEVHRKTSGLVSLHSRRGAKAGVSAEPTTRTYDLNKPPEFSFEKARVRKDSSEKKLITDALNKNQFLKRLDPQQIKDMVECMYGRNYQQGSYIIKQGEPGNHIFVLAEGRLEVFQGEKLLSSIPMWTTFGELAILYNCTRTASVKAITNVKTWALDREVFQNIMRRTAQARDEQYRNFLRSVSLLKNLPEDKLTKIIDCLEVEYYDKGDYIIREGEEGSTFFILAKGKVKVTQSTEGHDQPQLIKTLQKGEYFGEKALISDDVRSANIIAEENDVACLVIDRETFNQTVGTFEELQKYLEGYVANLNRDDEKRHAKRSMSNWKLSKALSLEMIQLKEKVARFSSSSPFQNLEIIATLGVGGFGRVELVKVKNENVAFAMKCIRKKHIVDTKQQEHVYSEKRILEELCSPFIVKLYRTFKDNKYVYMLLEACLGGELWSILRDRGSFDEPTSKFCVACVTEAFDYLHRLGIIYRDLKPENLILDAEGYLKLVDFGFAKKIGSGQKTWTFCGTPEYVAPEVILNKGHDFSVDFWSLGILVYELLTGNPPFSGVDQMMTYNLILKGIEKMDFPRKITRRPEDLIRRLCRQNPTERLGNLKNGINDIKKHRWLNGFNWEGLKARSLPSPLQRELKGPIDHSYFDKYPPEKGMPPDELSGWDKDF
# Chain of Rho-associated protein kinase 2 (Homo sapiens) (O75116 whole entry, looked up): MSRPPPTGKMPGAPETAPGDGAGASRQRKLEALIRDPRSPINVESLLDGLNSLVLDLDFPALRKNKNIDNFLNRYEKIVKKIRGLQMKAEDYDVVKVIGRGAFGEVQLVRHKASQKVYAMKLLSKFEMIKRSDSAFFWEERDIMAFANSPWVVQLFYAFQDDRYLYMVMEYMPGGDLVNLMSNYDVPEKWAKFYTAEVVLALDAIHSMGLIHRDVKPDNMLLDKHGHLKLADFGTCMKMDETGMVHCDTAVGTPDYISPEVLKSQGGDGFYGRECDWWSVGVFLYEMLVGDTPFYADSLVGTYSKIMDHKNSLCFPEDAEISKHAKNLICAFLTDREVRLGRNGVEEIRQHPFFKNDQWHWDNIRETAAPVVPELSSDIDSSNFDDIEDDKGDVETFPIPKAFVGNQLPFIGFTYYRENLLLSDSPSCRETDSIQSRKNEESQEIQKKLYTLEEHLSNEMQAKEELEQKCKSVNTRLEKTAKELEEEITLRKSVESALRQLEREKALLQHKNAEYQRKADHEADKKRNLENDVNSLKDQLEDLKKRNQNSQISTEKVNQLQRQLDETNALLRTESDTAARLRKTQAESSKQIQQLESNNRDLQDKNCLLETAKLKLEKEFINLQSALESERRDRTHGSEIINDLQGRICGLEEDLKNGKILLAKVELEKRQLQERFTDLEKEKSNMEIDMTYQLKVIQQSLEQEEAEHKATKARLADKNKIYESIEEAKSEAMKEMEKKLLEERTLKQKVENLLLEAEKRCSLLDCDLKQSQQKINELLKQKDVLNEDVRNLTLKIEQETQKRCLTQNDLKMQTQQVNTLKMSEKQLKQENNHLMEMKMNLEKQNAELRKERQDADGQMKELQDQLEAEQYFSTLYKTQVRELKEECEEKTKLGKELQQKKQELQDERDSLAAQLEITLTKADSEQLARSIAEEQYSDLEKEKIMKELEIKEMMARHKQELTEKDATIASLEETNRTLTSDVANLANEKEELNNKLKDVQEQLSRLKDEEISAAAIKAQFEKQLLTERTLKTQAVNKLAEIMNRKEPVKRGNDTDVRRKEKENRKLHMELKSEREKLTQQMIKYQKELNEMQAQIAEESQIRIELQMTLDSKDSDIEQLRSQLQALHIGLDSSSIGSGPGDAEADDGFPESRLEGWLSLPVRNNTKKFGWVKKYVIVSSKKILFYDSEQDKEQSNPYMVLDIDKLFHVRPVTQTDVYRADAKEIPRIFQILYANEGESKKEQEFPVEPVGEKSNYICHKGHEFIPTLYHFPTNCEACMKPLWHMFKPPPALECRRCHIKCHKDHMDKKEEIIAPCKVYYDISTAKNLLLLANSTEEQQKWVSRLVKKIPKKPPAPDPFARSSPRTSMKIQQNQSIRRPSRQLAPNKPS
# Chain of Serine/threonine-protein kinase Sgk2 (Homo sapiens) (Q9HBY8 whole entry): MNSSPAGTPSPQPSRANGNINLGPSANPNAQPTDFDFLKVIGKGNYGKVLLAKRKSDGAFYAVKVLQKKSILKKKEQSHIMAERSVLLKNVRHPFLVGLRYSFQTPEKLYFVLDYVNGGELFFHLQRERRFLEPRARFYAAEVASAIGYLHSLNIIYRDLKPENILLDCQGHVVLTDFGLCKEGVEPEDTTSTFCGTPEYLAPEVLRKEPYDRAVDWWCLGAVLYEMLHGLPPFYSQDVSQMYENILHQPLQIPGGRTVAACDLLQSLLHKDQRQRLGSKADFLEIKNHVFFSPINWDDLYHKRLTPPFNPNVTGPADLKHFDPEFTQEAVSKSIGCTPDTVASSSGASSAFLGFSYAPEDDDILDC
# Chain of Serine/threonine-protein kinase D3 (Homo sapiens) (O94806 whole entry): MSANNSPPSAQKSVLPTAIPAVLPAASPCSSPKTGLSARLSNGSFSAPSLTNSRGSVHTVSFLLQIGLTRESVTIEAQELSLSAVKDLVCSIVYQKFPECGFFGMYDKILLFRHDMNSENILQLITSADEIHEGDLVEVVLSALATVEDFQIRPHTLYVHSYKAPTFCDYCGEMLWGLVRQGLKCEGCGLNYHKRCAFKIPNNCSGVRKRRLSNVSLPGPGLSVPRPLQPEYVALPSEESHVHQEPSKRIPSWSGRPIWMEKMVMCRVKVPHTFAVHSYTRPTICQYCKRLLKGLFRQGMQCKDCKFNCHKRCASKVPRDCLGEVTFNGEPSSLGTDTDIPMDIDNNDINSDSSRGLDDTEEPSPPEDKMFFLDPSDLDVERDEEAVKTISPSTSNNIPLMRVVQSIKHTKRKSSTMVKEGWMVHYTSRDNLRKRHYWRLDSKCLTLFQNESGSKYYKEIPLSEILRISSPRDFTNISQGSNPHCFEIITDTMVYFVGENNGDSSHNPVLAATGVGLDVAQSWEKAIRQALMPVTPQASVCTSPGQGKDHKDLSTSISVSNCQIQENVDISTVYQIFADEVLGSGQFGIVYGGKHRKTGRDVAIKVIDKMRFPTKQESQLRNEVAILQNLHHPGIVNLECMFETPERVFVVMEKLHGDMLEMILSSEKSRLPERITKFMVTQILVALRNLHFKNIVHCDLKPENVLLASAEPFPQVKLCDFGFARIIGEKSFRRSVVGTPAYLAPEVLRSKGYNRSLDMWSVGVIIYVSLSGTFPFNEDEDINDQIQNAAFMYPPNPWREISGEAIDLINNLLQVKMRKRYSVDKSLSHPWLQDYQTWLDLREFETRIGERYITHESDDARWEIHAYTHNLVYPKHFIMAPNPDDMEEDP
smiles,measurement,setting,value
N=C(N)NCCC[C@@H](NC(=O)[C@@H](CCCNC(=N)N)NC(=O)[C@@H](CCCNC(=N)N)NC(=O)[C@@H](CCCNC(=N)N)NC(=O)[C@@H](CCCNC(=N)N)NC(=O)[C@@H](CCCNC(=N)N)NC(=O)CCCCCNC(=O)[C@@H](CCCCN)NC(=O)CCCCCNC(=O)[C@H]1O[C@@H](n2cnc3c(N)ncnc32)[C@H](O)[C@@H]1O)C(N)=O ({Adenosine(5'-uronoyl)-Ahx}-[dK][Ahx][dR][dR][dR][dR][dR][dR]-NH2),IC50,[1],5.32 nM
same,Kd,[2],< 0.5 nM
same,inhibition,[3],51%
same,inhibition,[4],51%
same,inhibition,[5],51%
same,inhibition,[6],10%
same,inhibition,[7],35%
same,inhibition,[8],5%
same,inhibition,[9],16%
same,inhibition,[10],0%
same,inhibition,[11],88%
same,inhibition,[12],62%
same,inhibition,[13],22%
same,inhibition,[14],16%
same,inhibition,[15],16%
same,inhibition,[16],105%
same,inhibition,[17],109%
same,inhibition,[18],74%
same,inhibition,[19],81%
same,inhibition,[20],89%
same,inhibition,[21],62%
same,inhibition,[22],97%
same,inhibition,[23],94%
same,inhibition,[24],97%
same,inhibition,[25],106%
same,inhibition,[26],107%
same,inhibition,[27],106%
same,inhibition,[28],34%
same,inhibition,[29],54%
same,inhibition,[30],97%
same,inhibition,[31],53%
same,inhibition,[32],55%
same,inhibition,[33],58%
same,inhibition,[34],16%
same,inhibition,[35],105%
same,inhibition,[36],99%
same,inhibition,[37],89%
same,inhibition,[38],76%
same,inhibition,[39],28%
same,inhibition,[40],104%
same,inhibition,[41],104%
same,Kd,[42],< 1 nM
